Experimental data reported in ChEMBL document CHEMBL1136530, “Synthesis, stereochemical assignment and biological activity of a novel series of C-4" modified aza-macrolides” (2003).
≈ marks a conversion by molar mass, not a printed value.

Experiments:
Type in all cases: functional
[1] = tested on: Mus musculus; assay: In vivo effective dose against Pasteurella multocida infection in mouse
Summary of the method: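 Mice infected with P. multocida serotype 5A. Subcutaneous dosing 0.5 h post-infection at 5 to 80 mg/kg. ED50 calculated from the number of mice surviving four days after infection.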

[2] = tested on: Escherichia coli; assay: Minimum inhibitory concentration against Escherichia coli
[3] = tested on: Pasteurella multocida; assay: Minimum inhibitory concentration against Pasteurella multocida
Summary of the method: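 P. multocida strain 59A0067 (turkey origin), grown overnight on BHI plates; colonies in saline at OD625 0.09 (0.5 McFarland), diluted 1:100 in BHI broth. Two-fold serial dilutions in BHI microdilution, about 5×10⁵ cfu/mL final, 37 °C for 18 h. MIC is the lowest concentration with A600 ≤ 0.025.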

Structure (SMILES)	ED50 [1]	MIC [2]	MIC [3]
CC[C@H]1OC(=O)[C@H](C)[C@@H](O[C@H]2C[C@@](C)(OC)[C@@]3(CO3)[C@H](C)O2)[C@H](C)[C@@H](O[C@@H]2O[C@H](C)C[C@H](N(C)C)[C@H]2O)[C@](C)(O)C[C@@H](C)CN[C@H](C)[C@@H](O)[C@]1(C)O	31 mg/kg	1.56 µg/mL (≈ 2.09 µM)	< 0.1 µg/mL
CC[C@H]1OC(=O)[C@H](C)[C@@H](O[C@H]2C[C@@](C)(OC)[C@@](O)(c3ccco3)[C@H](C)O2)[C@H](C)[C@@H](O[C@@H]2O[C@H](C)C[C@H](N(C)C)[C@H]2O)[C@](C)(O)C[C@@H](C)CN[C@H](C)[C@@H](O)[C@]1(C)O	72 mg/kg	1.56 µg/mL (≈ 1.95 µM)	0.2 µg/mL (≈ 0.25 µM)
CC#C[C@@]1(O)[C@H](C)O[C@@H](O[C@H]2[C@H](C)[C@@H](O[C@@H]3O[C@H](C)C[C@H](N(C)C)[C@H]3O)[C@](C)(O)C[C@@H](C)CN(C)[C@H](C)[C@@H](O)[C@](C)(O)[C@@H](CC)OC(=O)[C@@H]2C)C[C@@]1(C)OC	42 mg/kg	1.56 µg/mL (≈ 1.98 µM)	0.2 µg/mL (≈ 0.254 µM)
CC[C@H]1OC(=O)CC(O)[C@H](C)[C@@H](OC2O[C@H](C)[C@@H](O)[C@H](N(C)C)[C@H]2O)[C@@H](CCN2C[C@H](C)C[C@H](C)C2)CC(C)C(=O)/C=C/C(C)=C/[C@@H]1CO[C@@H]1O[C@H](C)[C@@H](O)[C@@H](OC)[C@H]1OC (some centres not stated)		50 µg/mL (≈ 57.5 µM)	0.78 µg/mL (≈ 0.897 µM)
CC[C@H]1OC(=O)[C@H](C)[C@@H](O[C@H]2C[C@@](C)(OC)[C@@](O)(C#CCOC)[C@H](C)O2)[C@H](C)[C@@H](O[C@@H]2O[C@H](C)C[C@H](N(C)C)[C@H]2O)[C@](C)(O)C[C@@H](C)CN[C@H](C)[C@@H](O)[C@]1(C)O	20 mg/kg	3.13 µg/mL (≈ 3.9 µM)	0.2 µg/mL (≈ 0.249 µM)
CC[C@H]1OC(=O)[C@H](C)[C@@H](O[C@H]2C[C@@](C)(OC)[C@@](O)(c3ccccc3)[C@H](C)O2)[C@H](C)[C@@H](O[C@@H]2O[C@H](C)C[C@H](N(C)C)[C@H]2O)[C@](C)(O)C[C@@H](C)CN[C@H](C)[C@@H](O)[C@]1(C)O		12.5 µg/mL (≈ 15.4 µM)	3.13 µg/mL (≈ 3.86 µM)
CC[C@H]1OC(=O)[C@H](C)[C@@H](O[C@H]2C[C@@](C)(OC)[C@]3(CO3)[C@H](C)O2)[C@H](C)[C@@H](O[C@@H]2O[C@H](C)C[C@H](N(C)C)[C@H]2O)[C@](C)(O)C[C@@H](C)CN[C@H](C)[C@@H](O)[C@]1(C)O		3.13 µg/mL (≈ 4.19 µM)	0.1 µg/mL (≈ 0.134 µM)
CC[C@H]1OC(=O)[C@H](C)[C@@H](O[C@H]2C[C@@](C)(OC)[C@@](O)(c3cc4ccccc4n3C)[C@H](C)O2)[C@H](C)[C@@H](O[C@@H]2O[C@H](C)C[C@H](N(C)C)[C@H]2O)[C@](C)(O)C[C@@H](C)CN(C)[C@H](C)[C@@H](O)[C@]1(C)O	> 40 mg/kg	6.25 µg/mL (≈ 7.12 µM)	0.39 µg/mL (≈ 0.444 µM)
CC[C@H]1OC(=O)[C@H](C)[C@@H](O[C@H]2C[C@@](C)(OC)[C@@](O)(CSC)[C@H](C)O2)[C@H](C)[C@@H](O[C@@H]2O[C@H](C)C[C@H](N(C)C)[C@H]2O)[C@](C)(O)C[C@@H](C)CN[C@H](C)[C@@H](O)[C@]1(C)O	44 mg/kg	3.13 µg/mL (≈ 3.94 µM)	0.1 µg/mL (≈ 0.126 µM)
CC[C@H]1OC(=O)[C@H](C)[C@@H](O[C@H]2C[C@@](C)(OC)[C@@](O)(c3nccn3C)[C@H](C)O2)[C@H](C)[C@@H](O[C@@H]2O[C@H](C)C[C@H](N(C)C)[C@H]2O)[C@](C)(O)C[C@@H](C)CN(C)[C@H](C)[C@@H](O)[C@]1(C)O		0.39 µg/mL (≈ 0.47 µM)	0.05 µg/mL (≈ 0.0603 µM)
C#C[C@@]1(O)[C@H](C)O[C@@H](O[C@H]2[C@H](C)[C@@H](O[C@@H]3O[C@H](C)C[C@H](N(C)C)[C@H]3O)[C@](C)(O)C[C@@H](C)CN[C@H](C)[C@@H](O)[C@](C)(O)[C@@H](CC)OC(=O)[C@@H]2C)C[C@@]1(C)OC	24 mg/kg	3.13 µg/mL (≈ 4.12 µM)	< 0.1 µg/mL
C#C[C@@]1(O)[C@H](C)O[C@@H](O[C@H]2[C@H](C)[C@@H](O[C@@H]3O[C@H](C)C[C@H](N(C)C)[C@H]3O)[C@](C)(O)C[C@@H](C)CN(C)[C@H](C)[C@@H](O)[C@](C)(O)[C@@H](CC)OC(=O)[C@@H]2C)C[C@@]1(C)OC	33 mg/kg	0.78 µg/mL (≈ 1.01 µM)	0.1 µg/mL (≈ 0.129 µM)
CCCC[C@@]1(O)[C@H](C)O[C@@H](O[C@H]2[C@H](C)[C@@H](O[C@@H]3O[C@H](C)C[C@H](N(C)C)[C@H]3O)[C@](C)(O)C[C@@H](C)CN[C@H](C)[C@@H](O)[C@](C)(O)[C@@H](CC)OC(=O)[C@@H]2C)C[C@@]1(C)OC		12.5 µg/mL (≈ 15.8 µM)	0.78 µg/mL (≈ 0.986 µM)
CC[C@H]1OC(=O)[C@H](C)[C@@H](O[C@H]2C[C@@](C)(OC)[C@@](O)(c3cccs3)[C@H](C)O2)[C@H](C)[C@@H](O[C@@H]2O[C@H](C)C[C@H](N(C)C)[C@H]2O)[C@](C)(O)C[C@@H](C)CN[C@H](C)[C@@H](O)[C@]1(C)O	> 80 mg/kg	3.13 µg/mL (≈ 3.83 µM)	0.78 µg/mL (≈ 0.955 µM)
CC#C[C@@]1(O)[C@H](C)O[C@@H](O[C@H]2[C@H](C)[C@@H](O[C@@H]3O[C@H](C)C[C@H](N(C)C)[C@H]3O)[C@](C)(O)C[C@@H](C)CN[C@H](C)[C@@H](O)[C@](C)(O)[C@@H](CC)OC(=O)[C@@H]2C)C[C@@]1(C)OC	21 mg/kg	1.56 µg/mL (≈ 2.02 µM)	0.2 µg/mL (≈ 0.259 µM)
CCC[C@@]1(O)[C@H](C)O[C@@H](O[C@H]2[C@H](C)[C@@H](O[C@@H]3O[C@H](C)C[C@H](N(C)C)[C@H]3O)[C@](C)(O)C[C@@H](C)CN[C@H](C)[C@@H](O)[C@](C)(O)[C@@H](CC)OC(=O)[C@@H]2C)C[C@@]1(C)OC	81 mg/kg	1.56 µg/mL (≈ 2.01 µM)	0.2 µg/mL (≈ 0.257 µM)
CC[C@H]1OC(=O)[C@H](C)[C@@H](O[C@H]2C[C@@](C)(OC)[C@@](O)(C#CCN(C)C)[C@H](C)O2)[C@H](C)[C@@H](O[C@@H]2O[C@H](C)C[C@H](N(C)C)[C@H]2O)[C@](C)(O)C[C@@H](C)CN(C)[C@H](C)[C@@H](O)[C@]1(C)O	40 mg/kg	0.39 µg/mL (≈ 0.47 µM)	0.1 µg/mL (≈ 0.12 µM)
CC[C@H]1OC(=O)[C@H](C)[C@@H](O[C@H]2C[C@@](C)(OC)[C@@](O)(CCCOC)[C@H](C)O2)[C@H](C)[C@@H](O[C@@H]2O[C@H](C)C[C@H](N(C)C)[C@H]2O)[C@](C)(O)C[C@@H](C)CN[C@H](C)[C@@H](O)[C@]1(C)O	49 mg/kg	0.78 µg/mL (≈ 0.966 µM)	0.2 µg/mL (≈ 0.248 µM)
CC[C@H]1OC(=O)[C@H](C)[C@@H](O[C@H]2C[C@@](C)(OC)[C@@](O)(C#CCOC)[C@H](C)O2)[C@H](C)[C@@H](O[C@@H]2O[C@H](C)C[C@H](N(C)C)[C@H]2O)[C@](C)(O)C[C@@H](C)CN(C)[C@H](C)[C@@H](O)[C@]1(C)O	29 mg/kg	0.39 µg/mL (≈ 0.477 µM)	0.05 µg/mL (≈ 0.0612 µM)
C=CC[C@@]1(O)[C@H](C)O[C@@H](O[C@H]2[C@H](C)[C@@H](O[C@@H]3O[C@H](C)C[C@H](N(C)C)[C@H]3O)[C@](C)(O)C[C@@H](C)CN[C@H](C)[C@@H](O)[C@](C)(O)[C@@H](CC)OC(=O)[C@@H]2C)C[C@@]1(C)OC	58 mg/kg	0.78 µg/mL (≈ 1.01 µM)	< 0.1 µg/mL
CC[C@H]1OC(=O)[C@H](C)[C@@H](O[C@H]2C[C@@](C)(OC)[C@](C)(O)[C@H](C)O2)[C@H](C)[C@@H](O[C@@H]2O[C@H](C)C[C@H](N(C)C)[C@H]2O)[C@](C)(O)C[C@@H](C)CN(C)[C@H](C)[C@@H](O)[C@]1(C)O	26 mg/kg	0.78 µg/mL (≈ 1.02 µM)	0.1 µg/mL (≈ 0.131 µM)
CC[C@H]1OC(=O)[C@H](C)[C@@H](O[C@H]2C[C@@](C)(OC)[C@@](O)(c3ccccn3)[C@H](C)O2)[C@H](C)[C@@H](O[C@@H]2O[C@H](C)C[C@H](N(C)C)[C@H]2O)[C@](C)(O)C[C@@H](C)CN[C@H](C)[C@@H](O)[C@]1(C)O	> 40 mg/kg	3.13 µg/mL (≈ 3.85 µM)	0.78 µg/mL (≈ 0.961 µM)
CC[C@H]1OC(=O)[C@H](C)[C@@H](O[C@H]2C[C@@](C)(OC)[C@@](O)(c3cccnc3)[C@H](C)O2)[C@H](C)[C@@H](O[C@@H]2O[C@H](C)C[C@H](N(C)C)[C@H]2O)[C@](C)(O)C[C@@H](C)CN[C@H](C)[C@@H](O)[C@]1(C)O	> 40 mg/kg	3.13 µg/mL (≈ 3.85 µM)	0.39 µg/mL (≈ 0.48 µM)
CC[C@H]1OC(=O)[C@H](C)[C@@H](O[C@H]2C[C@@](C)(OC)[C@@](O)(CC)[C@H](C)O2)[C@H](C)[C@@H](O[C@@H]2O[C@H](C)C[C@H](N(C)C)[C@H]2O)[C@](C)(O)C[C@@H](C)CN[C@H](C)[C@@H](O)[C@]1(C)O	61 mg/kg	1.56 µg/mL (≈ 2.04 µM)	0.2 µg/mL (≈ 0.262 µM)
CC[C@H]1OC(=O)[C@H](C)[C@@H](O[C@H]2C[C@@](C)(OC)[C@@](O)(C#CCN(C)C)[C@H](C)O2)[C@H](C)[C@@H](O[C@@H]2O[C@H](C)C[C@H](N(C)C)[C@H]2O)[C@](C)(O)C[C@@H](C)CN[C@H](C)[C@@H](O)[C@]1(C)O	22 mg/kg	1.56 µg/mL (≈ 1.91 µM)	0.2 µg/mL (≈ 0.245 µM)
CC[C@H]1OC(=O)[C@H](C)[C@@H](O[C@H]2C[C@@](C)(OC)[C@@](O)(CCO)[C@H](C)O2)[C@H](C)[C@@H](O[C@@H]2O[C@H](C)C[C@H](N(C)C)[C@H]2O)[C@](C)(O)C[C@@H](C)CN[C@H](C)[C@@H](O)[C@]1(C)O		6.25 µg/mL (≈ 8.02 µM)	0.39 µg/mL (≈ 0.501 µM)
